The list is not random: actives were taken first. Their share in the collection is about 11%.
M1 agonist – agonists of M1 muscarinic receptor; CHO-M1 cells, Fluo-4 calcium fluorescence, agonist mode; hits give high values; B-score at 10 µM; hit rate 3% among 64,000;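 active = fluorescence rise, raw or as B-score row- and column-corrected plate score, outside the 99.7% band of its plate's samples, either direction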
S1P3 agonist – S1P3 (human) receptor agonism | S1P3 NFAT-BLA reporter cells, FRET ratio; relative to 1 µM S1P, basal subtracted | activation, % at 4.5 µM | hit rate 0.1% among 60,000 | AID 373;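 active = activation above the screen-wide mean plus 3 SD, cut at about 4.5% in these data, passing the limit was not always enough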
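Assay system: stable CHO line with human S1P3, Gα16, NFAT-BLA reporter; Detection: FRET β-lactamase substrate fluorescence, excitation 405 nm, 460/535 nm emission ratio, background-subtracted; Read-out: percent activation versus median 1 µM S1P response, basal-subtracted, per plate; Incubation: cells plated overnight, compound 4 h 37 °C, substrate 2 h RT.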
TNAP act mid DEA – activates human TNAP at intermediate phosphate acceptor concentration; 64,000 tested, under 10 active; AID 813; purified TNAP, CDP-star luminescence, 100 mM DEA, 30 min; hits give high values; scale: 0 levamisole-inhibited, 1 vehicle-only enzyme; activation factor at 20 µM;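 active = activation factor of at least 2 at 20 µM, relative to controls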
S1P1 ag-PAM – S1P1 (human) agonism or agonism potentiation | P21453 | activation, % at 9.5 µM | S1P1 CRE-bla cells, forskolin, beta-lactamase FRET, potentiator mode; S1P1 agonist co-added at EC20, 2 nM; 100% = saturating reference agonist, 0% = basal | hit rate 0.57% among 56,000;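 active = activation above a cutoff set at the mean activation of all tested compounds plus 3 SD, cut at about 54% in these data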;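 also: forskolin at 4 µM as EC80 and the EC20 agonist is SEW2871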
Target sequence (P21453 whole entry, looked up): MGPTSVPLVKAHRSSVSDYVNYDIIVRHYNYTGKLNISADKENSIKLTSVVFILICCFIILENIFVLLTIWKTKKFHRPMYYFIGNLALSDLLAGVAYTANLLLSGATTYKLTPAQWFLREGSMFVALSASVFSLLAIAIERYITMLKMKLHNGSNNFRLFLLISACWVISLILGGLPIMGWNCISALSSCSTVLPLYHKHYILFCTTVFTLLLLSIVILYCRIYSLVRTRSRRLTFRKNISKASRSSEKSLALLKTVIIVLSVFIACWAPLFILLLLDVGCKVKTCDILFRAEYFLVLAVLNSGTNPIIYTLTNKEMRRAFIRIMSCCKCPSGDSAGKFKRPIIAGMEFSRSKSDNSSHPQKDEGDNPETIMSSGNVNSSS
M1 antag – blocks the rat M1 muscarinic receptor response to acetylcholine. CHO-M1 cells, Fluo-4 calcium, ACh EC80 antagonist mode; hits give low values. B-score at 10 µM. hit rate 3.4% among 64,000. AID 628;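 active = calcium fluorescence response, raw or row-and-column corrected B-score, differing from the plate sample mean either way at a set confidence level, mostly lower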
D1 allo mod – allosteric modulators of human D1 dopamine receptor; P21728; HEK293 D1, CRE-luciferase, dopamine EC30 potentiation; actives deviate in either direction; B-score at 10 µM; hit rate 5.9% among 58,000; AID 641;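 active = luminescence count or its row- and column-corrected plate score outside the 99.7% band of the plate's sample wells, on either side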
A number is an active result; 0 = inactive; - = no result given.

SMILES	M1 agonist	S1P3 agonist	TNAP act mid DEA	S1P1 ag-PAM	M1 antag	D1 allo mod
O=C(CSc1nc(-c2ccccc2)cs1)NC(=O)NCc1ccco1	0	0	0	0	0	0
CN/C=C1\C(=O)C(C)(C)Oc2ccc3ccc(=O)oc3c21	0	0	0	0	0	0
CC1(C)CC(=O)C(C=Nc2ccc3[nH]ncc3c2)=C(O)C1	0	0	0	99	0	0
Clc1ccccc1Cn1nnc2c(Nc3ccccc3)ncnc21	0	0	0	0	0	0
CS(=O)(=O)N(CC(=O)NC1CCCCC1)c1cccc(Cl)c1	0	0	0	0	0	0
Cc1ccc(NC(=O)NC2=N/C(=C(/C#N)C(=O)N3CCCC3)c3ccccc32)cc1	0	0	0	0	0	-3.8
CC1CCc2c(C(=O)N3CCN(S(=O)(=O)c4cccs4)CC3)csc2C1 (stereo not given)	0	0	0	0	0	0
CCOC(=O)c1nc(NCc2cccnc2)c2ccccc2n1	0	0	0	-	0	2.7
Cc1ccc(C)c(N(CC(=O)N(C)C)S(C)(=O)=O)c1	0	0	0	-	1.3	0
O=C1C(C=NCc2cccnc2)=C(O)c2ccccc21	0	0	0	-	0	0
COc1ccc2c(c1)CCc1c(C(=O)Nc3ccc(OC)c(OC)c3)noc1-2	-	0	0	104	-	0
CC1(C)Oc2ccc3ccc(=O)oc3c2/C(=C/Nc2ccccn2)C1=O	0	0	0	-	0	-3.6
COc1ccc(Cn2c(O)cc(=O)[nH]c2=O)cc1	0	0	0	0	0	-
O=C(Nc1ccc(CN2CCOCC2)cc1)c1cc2ccccc2oc1=O	0	-	0	-	0	-5.6
CCCn1nc(Oc2nc(SC)nc(N(C)C)n2)ccc1=O	0	0	0	0	2.03	-
O=C(NCCc1csc(-c2ccccc2)n1)c1cccs1	0	0	0	0	0	-5.1
Cc1c(NC(=O)Cn2nc(C(=O)O)c3ccccc3c2=O)c(=O)n(-c2ccccc2)n1C	0	0	0	0	1	0
Cc1ccc2c(c1)C1CN(C)CCC1N2C(=O)Nc1ccc(Cl)cc1 (stereo not given)	0	-	0	-	0	-4.2
Cc1sc(NC(=O)c2ccco2)c(C(c2cccnc2)N2CCN(c3ccc(F)cc3)CC2)c1C (stereo not given)	0	0	0	0	0	-3
Cc1cnc(C(=O)OCC(=O)N2CCN(C(=O)c3ccco3)CC2)cn1	0	0	0	0	0	0
COC(=O)c1ccc(NC(=O)C2C3C=CC(O3)C2C(=O)O)cc1 (stereo not given)	0	0	0	0	0	0
Cc1cc(C(=O)CN2C(=O)c3ccccc3S2(=O)=O)c(C)n1-c1ccccc1	0	0	0	0	0	-5
CCCCCSc1nc2c(c(=O)[nH]c(=O)n2C)n1C	0	0	0	0	0	0
CC1CCN(c2oc(-c3ccccc3Cl)nc2C#N)CC1	0	0	0	0	0	-
CCCN1c2cccc3cccc(c23)S1(=O)=O	0	-	0	-	0	0
SMILES	M1 agonist	S1P3 agonist	TNAP act mid DEA	S1P1 ag-PAM	M1 antag	D1 allo mod
CC1(c2ccc(OC(F)F)cc2)NC(=O)N(CC(=O)Nc2ccc3c(c2)OCO3)C1=O (stereo not given)	23	0	0	0	0	0
COc1ccc(N(C(=O)c2ccco2)S(=O)(=O)c2cc(OC)ccc2OC)cc1	0	0	0	-	1.9	-2.2
CCOC(=O)c1cc(C)n(CCc2ccccc2)c1C	0	0	0	-	0	0
Cc1c(C(=O)Nc2ccncc2)sc2nc(-c3ccccc3)cn12	0	0	0	0	0	-4.5
O=C(NCc1ccccc1F)C1CCCN(C(=O)NC2CCCCC2)C1 (stereo not given)	0	0	0	0	0	0
O=c1c2c3nc4ccccc4nc3n(-c3ccc4c(c3)OCCO4)c2ncn1CC1CCCO1 (stereo not given)	0	0	0	0	-1.8	0
CC(=O)COc1ccc2c3c(c(=O)oc2c1C)CCCCC3	0	0	0	0	0	0
COc1ccc(C(=O)c2coc3ccc(O)c(CN(C)C)c23)cc1	0	0	0	0	0	0
CC1CN(c2nc3c(c(=O)n(C)c(=O)n3C)n2Cc2c(Cl)cccc2Cl)CC(C)O1 (stereo not given)	0	0	0	0	3.2	0
CC(=O)Nc1ccc(N/C=C/C(=O)c2ccc(C)o2)cc1	0	0	0	0	0	0
CCCC(C(=O)NCc1ccco1)N(C(=O)CNS(=O)(=O)c1ccccc1)c1ccccc1OC (stereo not given)	0	0	0	0	0	0
CCOc1ccc(OCc2ccc(C(=O)NCc3ccncc3)o2)cc1	0	0	0	0	0	0
COC(=O)CNc1nc(-c2cccnc2)nc2ccccc12	0	0	0	0	0	-
O=C(Nc1cccc(OC(F)(F)F)c1)c1ccc(Br)o1	0	0	2.3	0	0	0
O=c1cc(CN2CCN(Cc3ccccc3)CC2)c2cc(Cl)ccc2o1	0	0	0	0	0	-4.21
COc1ccc(Br)cc1C(=O)Nc1cccc(NC(=O)c2ccco2)c1	0	0	0	0	0	0
CCCn1nc(NC(=O)c2cccs2)c2cc3cc(OC)ccc3nc21	3.6	0	0	0	0	0
Cc1ccc(CNC(=O)Cn2c(=O)oc3ccccc32)o1	0	0	0	0	0	0
Cc1nc(Nc2ccncc2)c2oc3ccccc3c2n1	22	-	0	-	-2.9	0
CCOC(=O)c1sc(-c2ccc(OC)cc2)cc1N	0	0	0	0	0	0
O=C1c2cccnc2C(=O)N1Cc1ccc(F)cc1	0	0	0	0	0	-1.22
O=C(CSc1nnnn1-c1cccc2c1CCCC2)N1CCOCC1	0	-	0	-	2.7	-
CCCCCCn1c(SCC(C)C)nc2c1c(=O)[nH]c(=O)n2C	0	0	0	0	0	27
O=C(c1ccc2c(=O)n(C3CCCC3)c(=S)[nH]c2c1)N1CCN(C2CCCCC2)CC1	0	0	0	0	0	0
CC(=O)c1ccc(N2CCN(c3ccc(C(F)(F)F)cn3)CC2)cc1	0	0	0	88	0	0
Cn1nc(-c2ccc(Cl)cc2)c2cc(C(=O)N3CCCC3)sc21	0	0	0	0	0	-3.2
CCOC(=O)C(CO)(NC(C)=O)C(=O)OCC	0	0	0	0	1.3	0
CCOc1ccc(OCc2ccc(C(=O)O)o2)cc1	-	0	0	0	-	-5.1

Assay outcomes as filed in PubChem BioAssay.
